This note sets out measurements from ChEMBL document CHEMBL5149984, “Discovery of HN37 as a Potent and Chemically Stable Antiepileptic Drug Candidate” (J Med Chem, 2021).

Series [1] is described as follows: AUC(0 to t) in Kunming mouse plasma at 2 mg/kg, iv measured upto 24 hrs by LC-MS/MS method. It is filed as ADME, organism-based. On the set-up: time < 24 hrs, dose 2 mg/kg, route iv. In a few lines:
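KM male mice (18−24 g), fasted 12 h before and 2 h after dosing. HN37 given orally at 5 mg/kg in 5% DMSO/5% Tween 80/90% saline, or iv at 2 mg/kg after dilution in saline with 1% Tween 80; n = 3 per time point. Blood sampled 0.25–24 h (from 0.083 h after iv); whole brain taken after oral dosing. Plasma and brain extracted with acetonitrile, quantified by LC−MS/MS; AUC0−t by trapezoidal method.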

The nature of series [2]: Tmax in Kunming mouse plasma at 5 mg/kg, po measured upto 24 hrs by LC-MS/MS method. It is filed as ADME, organism-based. Put shortly:
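Male KM mice (18–24 g), fasted 12 h before and 2 h after dosing, n = 3 per time point. Oral dose in 5% DMSO/5% Tween 80/90% saline; i.v. dose is that formulation diluted in saline with 1% Tween 80. Blood sampled 0.25–24 h after oral dosing, 0.083–24 h after i.v.; whole brain taken after oral dosing. Acetonitrile extraction with internal standard, LC-MS/MS.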

The target in a further series is CYP2C19 (Homo sapiens, UniProt P33261). Kind of series: Inhibition of human liver microsome CYP2C19 at 0.10 to 50 uM preincubated with NADPH for 0.5 hrs followed by substrate addition by LC-MS/MS method relative to control. It is filed as ADME. Conditions: liver microsomes, dose 0.1-50 µM. On the technique in general: Liver microsomes are vesicles of endoplasmic reticulum, rich in cytochrome P450 enzymes.

Another series has as its system Brain. Kind of series: Anticonvulsant activity in MES induced Kunming mouse model of seizure assessed as EC50 in brain. It is filed as functional, tissue-based.
The target of series [3] is Potassium voltage-gated channel subfamily KQT member 2 (Rattus norvegicus) (UniProt O88943). Put plainly: Agonist activity at rat KCNQ2 channel expressed in CHO cells assessed as shift of half voltage of maximal activation at 0.1 uM by patch clamp method. Conditions: filed as agonist. It is filed as cell-based. In a few lines:
(§1)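 Whole-cell patch clamp at room temperature on CHO cells (DMEM/F12, 10% FBS) transiently co-transfected with EGFP and hKCNQ1, rKCNQ2, rKCNQ3 A278T, hKCNQ4 or hKCNQ5; KCNQ2/3 at 1:1 cDNA ratio. Pipette solution 145 mM KCl, 5 mM MgATP, pH 7.3; bath 140 mM NaCl, 5 mM KCl, pH 7.4, under perfusion. V1/2 from Boltzmann fits; I/I0 is current amplitude with versus without compound; n = 4−6.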
In general terms: Patch clamp records ionic current or voltage across a cell membrane.

Series [4] can be described thus: Ratio of drug concentration in Kunming mouse brain to plasma by rotarod test.
Series [5] can be described thus: Half life in Kunming mouse plasma at 5 mg/kg, po measured upto 24 hrs by LC-MS/MS method. It is filed as ADME, organism-based. Put shortly: (§2)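 Male KM mice (18−24 g) fasted 12 h before and 2 h after dosing, given 5 mg/kg orally in 5% DMSO/5% Tween 80/90% normal saline (n = 3 per time point). Aortic blood taken at 0.25–24 h and whole brain collected. Acetonitrile extraction with internal standard, then LC−MS/MS. Bioavailability calculated against the 2 mg/kg i.v. arm.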

The target of series [6] is T1, Potassium voltage-gated channel subfamily KQT member 1 (Homo sapiens, UniProt P51787).
T1 sequence (P51787 whole entry): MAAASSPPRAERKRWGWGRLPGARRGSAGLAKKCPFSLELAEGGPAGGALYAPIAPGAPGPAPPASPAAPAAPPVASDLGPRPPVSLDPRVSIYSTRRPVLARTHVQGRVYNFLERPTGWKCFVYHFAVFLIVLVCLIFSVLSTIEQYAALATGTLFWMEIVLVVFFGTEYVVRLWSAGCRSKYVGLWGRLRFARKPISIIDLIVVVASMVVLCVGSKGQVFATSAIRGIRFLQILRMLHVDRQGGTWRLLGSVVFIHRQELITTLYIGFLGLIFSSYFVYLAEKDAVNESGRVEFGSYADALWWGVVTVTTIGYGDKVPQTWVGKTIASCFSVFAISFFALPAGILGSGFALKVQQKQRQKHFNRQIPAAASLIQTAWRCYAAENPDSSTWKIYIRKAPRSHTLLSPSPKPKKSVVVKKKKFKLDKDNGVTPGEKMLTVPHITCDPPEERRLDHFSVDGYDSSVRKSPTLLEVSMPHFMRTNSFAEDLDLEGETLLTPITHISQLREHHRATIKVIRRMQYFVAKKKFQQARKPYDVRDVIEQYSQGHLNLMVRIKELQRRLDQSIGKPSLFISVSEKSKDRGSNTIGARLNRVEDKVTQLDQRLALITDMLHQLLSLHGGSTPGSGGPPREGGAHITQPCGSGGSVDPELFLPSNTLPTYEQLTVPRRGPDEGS
Put plainly: Agonist activity at human KCNQ1 channel expressed in CHO cells assessed as shift of half voltage of maximal activation at 0.1 uM by patch clamp method. It is filed as cell-based. In a few lines:
as §1

The nature of series [7]: Oral bioavailability in Kunming mouse plasma at 5 mg/kg measured upto 24 hrs by LC-MS/MS method. It is filed as ADME, organism-based. Put shortly:
as §2

Series [8] in a line: Tmax in Sprague-Dawley rat at 2 mg/kg, po measured upto 24 hrs by LC-MS/MS method. It is filed as ADME, organism-based. The note with it: in vivo. In a few lines:
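Male SD rats (180–220 g) dosed orally at 2, 6 and 20 mg/kg, handled like the mice: fasting, 5% DMSO/5% Tween 80/saline vehicle, acetonitrile extraction, LC-MS/MS of plasma. In a separate set at 6 mg/kg p.o., blood and brain were sampled together.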

A short description of series [9]: Drug concentration in Kunming mouse brain at 5 mg/kg. It is filed as ADME, organism-based. The note with it: in vivo, read-out: Ct. In a few lines:
as §2

In the next series the target is Cytochrome P450 2C9 (Homo sapiens, UniProt P11712). Put plainly: Time dependent inhibition of human liver microsome CYP2C9 preincubated for 0.5 hrs in presence or absence of NADPH followed by substrate addition by LC-MS/MS method. It is filed as ADME, microsomes. In a few lines: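 Human liver microsomes preincubated 0.5 h with 0.10–50 μM test compound, with or without NADPH, then CYP-specific probe substrate added and incubation continued. Metabolite measured by LC-MS/MS; % activity remaining relative to no-compound control; IC50 fitted by Probit model. For CYP3A4, midazolam 1′-hydroxylation and testosterone 6β-hydroxylation were read separately.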

Another series relates to CHO. Put plainly: Agonist activity at rat KCNQ3 A278T mutant expressed in CHO cells assessed as shift of half voltage of maximal activation at 10 uM by patch clamp method. It is filed as cell-based. Conditions: filed as agonist. In a few lines: as §1
A short description of series [10]: Toxicity in C57BL/6 mouse assessed as sedative effect at 80 mg/kg. It is filed as organism-based. The note with it: in vivo.

The structures appear in SMILES notation.

Chain of CYP2C19 (P33261 whole entry): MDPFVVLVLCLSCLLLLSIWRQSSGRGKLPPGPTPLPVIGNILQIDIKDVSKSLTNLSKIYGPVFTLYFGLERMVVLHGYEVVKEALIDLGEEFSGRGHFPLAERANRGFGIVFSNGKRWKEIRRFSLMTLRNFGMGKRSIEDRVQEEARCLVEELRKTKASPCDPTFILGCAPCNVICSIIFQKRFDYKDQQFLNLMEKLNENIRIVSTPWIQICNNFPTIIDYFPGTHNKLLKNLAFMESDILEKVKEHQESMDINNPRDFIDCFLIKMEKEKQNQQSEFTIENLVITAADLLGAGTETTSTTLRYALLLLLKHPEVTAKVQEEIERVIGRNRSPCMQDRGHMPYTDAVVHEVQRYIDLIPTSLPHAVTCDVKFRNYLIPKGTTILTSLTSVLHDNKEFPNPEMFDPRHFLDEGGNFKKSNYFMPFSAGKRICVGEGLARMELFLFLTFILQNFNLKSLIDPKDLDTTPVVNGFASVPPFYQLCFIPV
Chain of Potassium voltage-gated channel subfamily KQT member 2 (Rattus norvegicus) (O88943 whole entry, the tested form may be a part): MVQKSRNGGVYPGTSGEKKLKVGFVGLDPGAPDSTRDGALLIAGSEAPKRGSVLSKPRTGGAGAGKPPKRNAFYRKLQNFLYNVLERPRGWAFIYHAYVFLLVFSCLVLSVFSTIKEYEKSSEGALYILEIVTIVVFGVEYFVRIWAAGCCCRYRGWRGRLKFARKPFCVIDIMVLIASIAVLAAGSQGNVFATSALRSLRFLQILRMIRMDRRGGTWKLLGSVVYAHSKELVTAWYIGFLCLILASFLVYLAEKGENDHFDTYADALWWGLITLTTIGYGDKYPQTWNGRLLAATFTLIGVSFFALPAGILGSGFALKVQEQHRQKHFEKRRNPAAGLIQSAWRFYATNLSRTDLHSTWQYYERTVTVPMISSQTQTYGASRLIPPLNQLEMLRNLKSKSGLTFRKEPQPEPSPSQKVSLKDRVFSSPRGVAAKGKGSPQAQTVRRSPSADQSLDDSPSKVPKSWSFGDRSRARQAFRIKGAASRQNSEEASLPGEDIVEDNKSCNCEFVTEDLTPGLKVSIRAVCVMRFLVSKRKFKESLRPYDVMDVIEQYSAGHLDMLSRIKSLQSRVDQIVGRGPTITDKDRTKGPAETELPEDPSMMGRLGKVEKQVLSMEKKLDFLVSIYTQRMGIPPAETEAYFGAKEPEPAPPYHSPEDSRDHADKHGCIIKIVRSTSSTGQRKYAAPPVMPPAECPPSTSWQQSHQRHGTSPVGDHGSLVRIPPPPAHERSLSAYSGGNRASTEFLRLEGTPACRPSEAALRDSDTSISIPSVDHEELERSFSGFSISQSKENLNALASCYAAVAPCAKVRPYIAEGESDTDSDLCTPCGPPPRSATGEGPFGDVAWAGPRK
Chain of Cytochrome P450 2C9 (P11712 whole entry): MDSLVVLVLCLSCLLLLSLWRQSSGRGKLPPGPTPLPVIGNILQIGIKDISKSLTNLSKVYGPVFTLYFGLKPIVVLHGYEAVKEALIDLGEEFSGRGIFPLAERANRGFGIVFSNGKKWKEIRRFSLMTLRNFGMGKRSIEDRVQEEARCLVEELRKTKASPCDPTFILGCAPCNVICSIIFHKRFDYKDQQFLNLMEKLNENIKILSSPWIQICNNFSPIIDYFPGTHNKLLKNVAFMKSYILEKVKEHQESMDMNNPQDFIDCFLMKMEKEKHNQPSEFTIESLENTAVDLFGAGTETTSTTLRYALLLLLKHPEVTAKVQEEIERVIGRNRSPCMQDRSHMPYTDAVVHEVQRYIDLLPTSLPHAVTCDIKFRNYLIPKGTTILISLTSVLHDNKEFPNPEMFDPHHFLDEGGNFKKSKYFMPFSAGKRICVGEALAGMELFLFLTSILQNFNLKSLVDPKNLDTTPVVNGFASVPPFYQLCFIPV

In turn, `C#CCN(Cc1ccc(F)cc1)c1cc(C)c(NC(=O)OC)c(C)c1` came in with an AUC(0-t) at 24 h in series [1] of 531 ng·h/mL. Also, the Tmax in series [2] amounted to 15 min; in [8], 30 min. On CYP2C19, the inhibition at 0.5 h, up to 50 µM is < 25%. For the same compound, in the series with Brain, the EC50 worked out at 70 nM. For the same compound, the Activity was -35.6 mV in series [3] and -5.47 mV in [6]. Besides, the Kp in series [4] was 1.9. Besides, in series [5], the half-life was 117 min. Further, the bioavailability in [7] is 24.2%. For the same compound, the concentration in [9] turned out to be 120 nM. Further, the IC50 on Cytochrome P450 2C9 was > 50000 nM.

On to `CCOC(=O)Nc1ccc(NCc2ccc(F)cc2)cc1N` [EZOGABINE], for which the Activity is -46.8 mV with CHO and “Toxic” in series [10].

The AUC(0-t) is exposure summed from dosing to a finite time, without extrapolation to infinity. Higher therefore signals high exposure. The term Tmax denotes the time from dosing to the highest level. One may read the inhibition as the drop in the measured response relative to a control, in per cent. A low value points to a response near the control. What is called EC50 is the concentration at which the effect is half-maximal. The Kp is the ratio of the level in a tissue or fluid to that in plasma or blood. The term half-life denotes the time in which the quantity being followed falls by half. A low value points to rapid decline. As a reminder, the bioavailability is dose-corrected exposure relative to a reference, in per cent. A low value points to little systemic uptake. In general, IC50 refers to the point on the concentration scale where inhibition reaches its midpoint. Lower therefore signals inhibition by little substance.
